Measured values: ChEMBL document CHEMBL1144676, “Synthesis and structure-activity relationships of a series of benzazepine derivatives as 5-HT2C receptor agonists” (Bioorg Med Chem, 2008)

Assays:
[1] = molecular target: T1, 5-hydroxytryptamine receptor 2C (Homo sapiens, UniProt P28335); assay: Displacement of [3H]5-HT from human 5HT2C receptor expressed in CHO cells; type: cell-based
T1 sequence (P28335 whole entry): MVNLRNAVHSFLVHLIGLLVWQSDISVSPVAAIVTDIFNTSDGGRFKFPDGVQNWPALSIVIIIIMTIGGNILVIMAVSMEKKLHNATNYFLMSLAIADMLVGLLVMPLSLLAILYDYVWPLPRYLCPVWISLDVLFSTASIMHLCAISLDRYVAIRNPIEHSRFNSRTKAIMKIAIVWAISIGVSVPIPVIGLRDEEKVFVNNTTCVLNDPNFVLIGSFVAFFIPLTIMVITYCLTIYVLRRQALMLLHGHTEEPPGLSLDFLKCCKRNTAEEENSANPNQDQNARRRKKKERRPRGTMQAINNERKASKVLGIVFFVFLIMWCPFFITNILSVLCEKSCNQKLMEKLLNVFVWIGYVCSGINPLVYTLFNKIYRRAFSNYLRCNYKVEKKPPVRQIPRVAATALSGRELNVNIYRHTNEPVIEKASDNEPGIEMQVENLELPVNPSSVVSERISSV
In short: (§1)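 Radioligand displacement of [3H]5-HT using membranes from CHO cells (5-HT2C, 5-HT2A) or HEK293-EBNA cells (5-HT2B). Medium: 50 mM Tris-HCl pH 7.4, 4 mM CaCl2, pargyline, 0.1 mg/mL ascorbic acid. Incubated 37 C for 30 min, then vacuum-filtered on PEI-treated GF/B filters and counted by scintillation. Non-specific binding defined with 10 µM 5-HT. Ki obtained by Cheng-Prusoff.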

[2] = molecular target: T2, 5-hydroxytryptamine receptor 2A (Homo sapiens, UniProt P28223); assay: Displacement of [3H]5-HT from human 5HT2A receptor expressed in CHO cells; type: cell-based; in short: as §1
[3] = molecular target: 5-hydroxytryptamine receptor 2B (Homo sapiens, UniProt P41595); assay: Displacement of [3H]5-HT from human 5HT2B receptor expressed in HEK293-EBNA cells; type: cell-based; in short: as §1
[4] = molecular target: Serotonin 2 receptors; 5-HT2a & 5-HT2c (Homo sapiens) (UniProt P28223+P28335); assay: Selectivity for human 5HT2C receptor over human 5HT2A receptor
Homo sapiens = organism: Homo sapiens; assay: Selectivity for human 5HT2C receptor over human 5HT2B receptor
[5] = molecular target: T3, 5-hydroxytryptamine receptor 2C (Homo sapiens) (UniProt P28335); assay: Intrinsic activity at human 5HT2C receptor expressed in CHO cells assessed as myo-[3H]inositol turnover relative to 5-hydroxytryptamine; type: functional, cell-based
T3 sequence (whole entry): T1 sequence (P28335 whole entry)
In short: (§2)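 Receptor-expressing CHO cells cultured 1 day, then labelled 24 h with myo-[3H]inositol (3 µCi/mL). Cells washed, held in PBS 20 min, then PBS-LiCl 20 min, then exposed 20 min to compound in PBS-LiCl. Stopped with PCA; [3H]inositol phosphates isolated on AG1-X8 anion-exchange columns and counted. Emax expressed relative to 10 µM 5-HT (100%), derived by non-linear fitting.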

[6] = molecular target: T2, 5-hydroxytryptamine receptor 2A; assay: Intrinsic activity at human 5HT2A receptor expressed in CHO cells assessed as myo-[3H]inositol turnover relative to 5-hydroxytryptamine; type: functional, cell-based; in short: as §2
Rattus norvegicus [7] = assay: Effect on penile erection in po dosed rat; type: functional; details: read-out: MED
In short: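 Rats given compound orally and placed singly in clear cages; penile erections counted over 30 min post-dose, with testing between 13:00 and 19:00. Erection scored as pelvic thrusts, rising onto hind limbs, engorged penis and licking. MED taken as the lowest dose differing from vehicle at p < 0.05.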

Rattus norvegicus [8] = assay: Cardiovascular effect in po dosed rat assessed as increase in mean arterial blood pressure; type: functional, organism-based; details: Artery
In short: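 Carotid artery catheterised under pentobarbital (60 mg/kg ip). After at least 2 days of recovery, conscious rats stabilised ≥30 min in cages and then dosed orally at 3–30 mg/kg. Mean arterial blood pressure recorded via the catheter. A 5-HT2A antagonist, MDL100907, was also used.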

T2 sequence (P28223 whole entry): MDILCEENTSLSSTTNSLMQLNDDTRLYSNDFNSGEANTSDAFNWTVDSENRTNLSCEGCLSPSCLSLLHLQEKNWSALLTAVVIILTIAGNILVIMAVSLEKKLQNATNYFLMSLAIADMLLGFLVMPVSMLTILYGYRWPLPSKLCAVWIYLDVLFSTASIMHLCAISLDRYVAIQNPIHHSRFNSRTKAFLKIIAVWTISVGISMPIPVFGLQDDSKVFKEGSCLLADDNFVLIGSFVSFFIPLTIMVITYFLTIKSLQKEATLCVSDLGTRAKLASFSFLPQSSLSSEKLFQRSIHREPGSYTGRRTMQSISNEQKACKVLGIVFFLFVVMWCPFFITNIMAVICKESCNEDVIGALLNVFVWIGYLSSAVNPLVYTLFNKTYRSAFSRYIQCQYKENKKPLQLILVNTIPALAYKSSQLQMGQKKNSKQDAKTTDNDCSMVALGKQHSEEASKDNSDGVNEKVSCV
Serotonin 2 receptors; 5-HT2a & 5-HT2c (Homo sapiens), sequence (P28223 whole entry, looked up, one chain of several): as the sequence (P28223 whole entry) above
5-hydroxytryptamine receptor 2B, sequence (P41595 whole entry): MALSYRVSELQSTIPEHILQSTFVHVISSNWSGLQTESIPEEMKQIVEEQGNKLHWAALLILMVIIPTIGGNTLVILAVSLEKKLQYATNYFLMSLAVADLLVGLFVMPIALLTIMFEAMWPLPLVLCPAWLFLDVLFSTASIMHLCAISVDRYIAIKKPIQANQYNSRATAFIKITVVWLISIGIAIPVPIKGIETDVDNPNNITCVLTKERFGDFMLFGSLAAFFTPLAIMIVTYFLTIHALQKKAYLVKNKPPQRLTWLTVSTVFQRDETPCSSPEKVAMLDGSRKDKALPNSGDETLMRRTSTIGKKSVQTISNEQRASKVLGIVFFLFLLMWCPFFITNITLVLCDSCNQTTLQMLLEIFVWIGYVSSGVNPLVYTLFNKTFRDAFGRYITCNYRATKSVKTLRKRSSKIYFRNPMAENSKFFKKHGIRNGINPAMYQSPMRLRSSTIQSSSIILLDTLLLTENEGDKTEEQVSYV

Clc1ccc2c(c1Cl)CCNCC2
Ki [1]: 8.8 nM
Ki [2]: 93 nM
Ki [3]: 100 nM
Ratio Ki [4]: 11
Ratio Ki (Homo sapiens): 11
Emax [5]: 87%
Emax [6]: 27%
minimal effective dose (Rattus norvegicus [7]): 0.3 mg/kg

CN1CCc2ccc([N+](=O)[O-])c(Cl)c2CC1
Ki [1]: 66 nM
Ki [2]: 400 nM
Ki [3]: 1000 nM
Ratio Ki [4]: 6
Ratio Ki (Homo sapiens): 5
Emax [5]: 85%
Emax [6]: 7%

Fc1ccc2c(c1Cl)CCNCC2
Ki [1]: 43 nM
Ki [2]: 130 nM
Ki [3]: 410 nM
Ratio Ki [4]: 3
Ratio Ki (Homo sapiens): 10
Emax [5]: 80%
Emax [6]: 26%

COc1ccc2c(c1Cl)CCNCC2
Ki [1]: 20 nM
Ki [2]: 62 nM
Ki [3]: 84 nM
Ratio Ki [4]: 3
Ratio Ki (Homo sapiens): 4
Emax [5]: 88%
Emax [6]: 56%

c1cc2ccc3c(c2o1)CCNCC3
Ki [1]: 23 nM
Ki [2]: 99 nM
Ki [3]: 34 nM
Ratio Ki [4]: 4
Ratio Ki (Homo sapiens): 1
Emax [5]: 57%
Emax [6]: 40%

CNc1ccc2c(c1Cl)CCNCC2
Ki [1]: 46 nM
Ki [2]: 90 nM
Ki [3]: 210 nM
Ratio Ki [4]: 2
Ratio Ki (Homo sapiens): 5
Emax [5]: 81%
Emax [6]: 90%

CCc1cc2c(ccc3cnn(C[C@H](C)N)c32)o1
Ki [3]: 2.5 nM
Ratio Ki [4]: 15
Ratio Ki (Homo sapiens): 2.8
minimal effective dose (Rattus norvegicus [7]): 0.3 mg/kg
Activity (Rattus norvegicus [8]): Dose-dependent effect

O=[N+]([O-])c1ccc2c(c1Cl)CCNCC2
Ki [1]: 14 nM
Ki [2]: 51 nM
Ki [3]: 300 nM
Ratio Ki [4]: 4
Ratio Ki (Homo sapiens): 21
Emax [5]: 86%
Emax [6]: 38%

c1cc2c3c(ccc2o1)CCNCC3
Ki [1]: 20 nM
Ki [2]: 46 nM
Ki [3]: 90 nM
Ratio Ki [4]: 2
Ratio Ki (Homo sapiens): 5
Emax [5]: 82%
Emax [6]: 47%

Clc1c(Br)ccc2c1CCNCC2
Ki [1]: 2.4 nM
Ki [2]: 10 nM
Ki [3]: 25 nM
Ratio Ki [4]: 4
Ratio Ki (Homo sapiens): 10
Emax [5]: 71%
Emax [6]: 32%

N#Cc1ccc2c(c1Cl)CCNCC2
Ki [1]: 5.1 nM
Ki [2]: 30 nM
Ki [3]: 65 nM
Ratio Ki [4]: 6
Ratio Ki (Homo sapiens): 13
Emax [5]: 81%
Emax [6]: 23%
